Screening data from PubChem BioAssay.
TNAP inh noacc – TNAP (human) inhibition, acceptor-free conditions | P05186 | purified TNAP, CDP-star luminescence, 30 min | inhibition, % at 20 µM | 200,000 tested, 0.26% active;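 active = tissue-nonspecific alkaline phosphatase inhibition above about 50% at 20 µM in the single-dose screen, limit read from the data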
Target sequence (P05186 whole entry, looked up): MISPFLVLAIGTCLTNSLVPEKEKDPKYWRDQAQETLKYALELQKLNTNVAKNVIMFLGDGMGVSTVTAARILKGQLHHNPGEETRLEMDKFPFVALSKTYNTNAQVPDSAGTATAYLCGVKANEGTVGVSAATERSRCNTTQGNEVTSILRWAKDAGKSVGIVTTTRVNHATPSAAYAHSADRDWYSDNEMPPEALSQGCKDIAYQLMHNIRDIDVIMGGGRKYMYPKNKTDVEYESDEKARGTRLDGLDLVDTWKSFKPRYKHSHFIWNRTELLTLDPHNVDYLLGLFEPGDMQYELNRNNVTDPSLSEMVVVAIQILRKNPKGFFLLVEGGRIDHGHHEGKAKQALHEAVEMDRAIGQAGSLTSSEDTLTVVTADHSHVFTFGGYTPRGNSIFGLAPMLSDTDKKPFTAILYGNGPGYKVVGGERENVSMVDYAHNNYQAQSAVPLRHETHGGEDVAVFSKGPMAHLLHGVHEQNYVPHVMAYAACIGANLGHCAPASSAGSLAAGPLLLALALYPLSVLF
TNAP inh hiacc – blocks human TNAP under high phosphate acceptor concentration; purified TNAP, CDP-star luminescence, 1 M DEA; P05186; 200,000 tested, 0.03% active; inhibition, % at 20 µM;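 active = over 50% inhibition of tissue-nonspecific alkaline phosphatase at 20 µM in the single-dose screen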
TNAP act hiacc – increases human TNAP activity under high phosphate acceptor concentration; P05186; purified TNAP, CDP-star luminescence, 1 M DEA, 30 min; active compounds read high; 0 = EDTA background, 1 = DMSO-only activity; activation factor at 20 µM; 200,000 tested, under 10 active; AID 1136;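 active = activation factor at least 2 at 20 µM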
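Control set: EDTA negative control, DMSO positive control / Assay system: human TNAP / Quantity: TNAP 1/800 final / Evaluation: TNAP activation factor scaled between EDTA and DMSO control wells / Measured by: luminescent substrate turnover signal / Compound dosing: one dose, 20 µM / Times: 30 min enzyme reaction at room temperature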
WT yeast gro inh – growth inhibition of WT yeast, mitochondrial fusion screen. 190,000 tested, 2.1% active. inhibition, % at 10 µM. mitochondrial fusion phenotypic screen, WT strain. AID 1362; in the data active = inhibition above about 58%; tested in S. cerevisiae
Arbovirus anti – antivirals against arbovirus infection; inhibition, % at 10 µM; 200,000 tested, 0.37% active; arbovirus infection cell-based antiviral screen; AID 1251; in the data active = inhibition above about 30%
A number is an active result; n = inactive. Sampled rows, rich in hits. Any-hit rate of the full collection: about 2.6%.

SMILES	TNAP inh noacc	TNAP inh hiacc	TNAP act hiacc	WT yeast gro inh	Arbovirus anti
Cc1cccc(-c2nc(CSc3nc4c(c(=O)[nH]3)CCC4)c(C)o2)c1	n	n	n	n	n
C/C(=N\N=C(/N)SC1CC(=O)N(c2ccc(Br)cc2)C1=O)c1cccs1 (stereo not given)	n	n	n	65	n
Cc1c(NC(=O)CSc2n[nH]c(-c3ccccc3)n2)c(=O)n(-c2ccccc2)n1C	53	n	n	n	n
C/C(CCc1ccc2c(c1)OCO2)=N\N=C1\NC(=O)CC(C(=O)Nc2ccc(Cl)cc2)S1 (stereo not given)	n	n	n	72.7	n
O=C(NCC1CCCO1)c1cc([N+](=O)[O-])ccc1Cl (stereo not given)	n	n	n	n	n
Cc1cccc(NC(=O)Cn2cnc3c(oc4nc5c(cc43)COC(C)(C)C5)c2=O)c1	n	n	n	n	n
Cc1ccc(C(C(=O)NC(C)(C)C)N(Cc2ccccc2)C(=O)c2snc(C(N)=O)c2N)o1 (stereo not given)	n	n	n	n	n
Cc1csc(=O)n1CCC(=O)O	n	n	n	n	n
CCOC(=O)Cc1nnc(Nc2cc(C)ccc2C)c2ccccc12	n	n	n	n	n
CCCOP(=O)(OCCC)C(Nc1ccc(C(C)C)cc1)c1ccc([N+](=O)[O-])cc1 (stereo not given)	n	n	n	74	n
CSCCC(=O)Nc1cc(S(=O)(=O)N2CCOCC2)ccc1N1CCN(C)CC1	n	n	n	n	n
COC(=O)c1ccc(NC(=O)c2ccc(OC(C)=O)c(OC)c2)cc1	n	n	n	n	n
O=C1NC(=O)/C(=C\c2ccc(Oc3ccc([N+](=O)[O-])cn3)cc2)S1	n	n	n	n	33
CCOc1ccc(NS(=O)(=O)c2ccc(NC(=O)C3CCCO3)cc2)cc1 (stereo not given)	n	n	n	n	n
CCCC(=O)n1nc(-c2ccc(Cl)cc2)nc1SC	53.2	n	n	n	n
CC(C)c1nc(N2CCCC2)c(C#N)c2c1CCCC2	n	n	n	70.3	n
CNc1oc(Cc2cccc3ccccc23)nc1C#N	n	n	n	n	n
Cc1ccc(C2CCN(C(=S)NC3CCCCC3)C2)cc1 (stereo not given)	n	n	n	66.5	n
O=C(NCCc1ccccc1)c1cc2sccc2n1Cc1ccccc1	n	n	n	n	n
O=C1Nc2ccccc2C(O)(C(=O)NC2CC2)N1c1ccc(Cl)c(Cl)c1 (stereo not given)	n	n	n	n	n
COc1ccc(-c2csc(NC(=O)c3ccc(OCC(=O)N4CCOCC4)c(OC)c3)n2)cc1	n	n	n	n	44.0
Cc1ccc(-c2ncccc2OC(=O)C23CC4CC(CC(C4)C2)C3)cc1	n	n	n	72.8	n
Cc1cc2c(cc1C)CSC(c1c(O)ccc3ccccc13)SC2	n	n	n	97	n
COc1ccc(-c2cc3nc(C)cc(N4CC(C)CC(C)C4)n3n2)cc1 (stereo not given)	n	n	n	70	n
Cc1ccc2[nH]c(=O)c(NC(N)=S)nc2c1	n	n	n	n	n
SMILES	TNAP inh noacc	TNAP inh hiacc	TNAP act hiacc	WT yeast gro inh	Arbovirus anti
Cc1ccc(NC(=O)C(Nc2ccccc2)c2ccccc2)cc1 (stereo not given)	n	n	n	n	n
O=C(CCl)Nc1ccccc1Sc1ccc(Cl)cc1	n	n	n	n	n
c1ccc(CCSc2ncnc3nc[nH]c23)cc1	n	n	n	n	n
O=C(CSCc1ccc(Br)cc1)NCc1ccccn1	n	n	n	n	n
c1ccc(-c2noc(-c3ccccc3-c3ccccc3)n2)cc1	n	n	n	71.6	n
CCOC(=O)c1c(NC(=O)CN2CCN(C(=O)c3ccco3)CC2)sc2c1CCCC2	n	n	n	66	n
CCc1ccccc1NC(=S)N(Cc1cccs1)C1CCCC1	n	n	n	71	n
Cc1cccc(-n2c(=O)c3c4c(sc3n3c(=S)[nH]nc23)CCC4)c1	n	n	n	n	33.9
COc1cc(/C=C/C(=O)Nc2ccc(C)cc2)cc(OC)c1OC	n	n	n	n	n
COc1cc([N+](=O)[O-])ccc1NC(=O)CC1SC(=Nc2ccc(F)cc2)N(CCC2=CCCCC2)C1=O (stereo not given)	n	n	n	n	47.5
O=C(CC(c1ccco1)S(=O)(=O)c1ccccc1)c1ccc(F)cc1 (stereo not given)	n	n	n	n	n
CC(=O)C1=C(C)N(Cc2ccccc2)C(=O)N[C@@H]1c1cccc(C(F)(F)F)c1	n	n	n	n	n
CCn1c(SCC(=O)N2CCCCC2)nc(O)cc1=O	n	n	n	n	n
C/C(=N\NC(=S)NCc1ccccc1)c1ccccc1	n	n	n	62	n
CCC(C)c1ccc(NC(=S)NCc2ccccc2OC)cc1 (stereo not given)	n	n	n	77	n
Cn1c(C(=O)N2CCN(c3cccc(C(F)(F)F)c3)CC2)cc2sccc21	n	n	n	71.5	n
Cc1[nH]c2ccccc2c1N=Nc1ccccc1F	n	n	n	72	n
CCOC(=O)C1=C(c2ccccc2)N=C2SCC(=O)N2C1c1ccc(OC)c(OC)c1 (stereo not given)	n	n	n	n	n
Cc1ccc(C)c(NC(=O)CSc2ccc(-c3ccco3)nn2)c1	n	n	n	n	n
CCOc1ccc(NC(=O)c2ccc(-n3cccn3)nc2)cc1	n	n	n	n	n
Cc1cc(C)c(NC(=O)c2cc3c(nc4sccn43)s2)c(C)c1	n	n	n	74.9	n
CC(C)(C)c1ccccc1NC(=O)c1c(O)c2cccc3c2n(c1=O)CC3	n	n	n	n	n
CC1(C)C2CCC1(C)C(OC(=O)CC(=O)O)C2 (stereo not given)	n	n	n	64	n
Cc1cc(=O)oc2cc(OCC3CC(c4ccc(N(C)C)cc4)=NO3)ccc12 (stereo not given)	n	n	n	n	n
CCc1cccc(C)c1NC(=O)C1C2CCC(O2)C1C(=O)O (stereo not given)	n	n	n	n	n
SMILES	TNAP inh noacc	TNAP inh hiacc	TNAP act hiacc	WT yeast gro inh	Arbovirus anti
Cn1nc(CSc2ccccc2)c(C=O)c1Cl	n	n	n	n	n
CSc1ccccc1NC(=O)CO/N=C(\C)c1cc2ccccc2o1	n	n	n	n	38.1
O=C1Nc2ccc(F)cc2C12Nc1ccccc1-c1nnc(SCc3ccccc3Cl)nc1O2 (stereo not given)	n	n	n	69	n
COC(=O)C(C)(C)ONC(=O)Nc1ccccc1	n	n	n	n	n
O=[N+]([O-])c1cccc2c(N3CCCC3)ccnc12	n	n	n	n	n
CC1(C)C2CCC1(C)C(OC(=O)CSc1nc(N)cc(=O)[nH]1)C2 (stereo not given)	n	n	n	n	n
CC(=O)Nc1ccc(S(=O)(=O)N2CCC(c3nc4ccc(C)cc4[nH]3)CC2)cc1	n	n	n	n	n
CN1CCN(CC(O)(c2ccc(Cl)cc2)c2ccc(Cl)cc2)CC1	n	n	n	82.5	n
Cc1ccc(-n2cc(CN3CCC(CO)(Cc4cccc(C(F)(F)F)c4)CC3)cn2)cc1	n	n	n	93.0	n
OCC1(Cc2cccc(C(F)(F)F)c2)CCN(Cc2cc(F)cc(F)c2)CC1	n	n	n	69.3	n
